Measured values from different studies.
Protocols differ between the studies behind these lines.
Observed: metabolic stability
Host: human

Structure (SMILES) | system | setting | half-life [min]
CN(C)CCOc1ccc2c(=O)c3c([nH]c2c1)CCCC3 | liver microsomes | 1 µM, pH 7.4 | > 60
Cc1c(C)n(Cc2cccc(OC(C)(C)C(=O)O)c2)c2ccc(C(=O)N[C@@H](C)c3ccc(C(C)(C)C)cc3)cc12 | liver microsomes | – | > 60
O=c1c2c([nH]c3ccc(F)c(Oc4ccc(OC(F)(F)F)cc4)c13)CCCC2 | liver microsomes | 1 µM, pH 7.4 | 14.9
CCCCCCCCCCCCCCCC(=O)NCCOC(=O)C[C@@H](CN)CC(C)C | liver microsomes | 1 µM, pH 7.4 | 60.3
NCc1ccc(-c2nn(Cc3ccccc3)c3ccccc23)o1 | liver microsomes | – | 34
O=c1c2ccc(Oc3cccc(OC(F)(F)F)c3)cc2[nH]c2cc(Cl)cc(F)c12 | liver microsomes | 1 µM, pH 7.4 | > 60
COc1cc(-c2cc(C(C)=O)n3ccccc23)c(OC)cc1Cn1ccnc1 | liver microsomes | pH 7.4 | > 120
O=C(N1CCCCC1)C12CC(c3ccccc3)(C1)C2 | liver microsomes | 2 µM, pH 7.4 | 70.2
CC(C)C(=O)OCc1cc2[nH]c(=S)n(Cc3cccnc3)c(=O)c2cc1Cl | liver microsomes | 1 µM, pH 7.4 | < 5
Cc1ccc(OCC(=O)N[C@@H](Cc2c[nH]c3ccccc23)C(=O)OC(C)C)cc1 | liver microsomes | 20 mM | 352
Cc1ncsc1-c1ccc([C@H](CC(=O)N2CC3(C2)CN(c2ccc(C#Cc4ccc(C(=O)N5CCC(n6cc(-c7ccc8c(c7)CCN8C(=O)Cc7cccc(OC(F)(F)F)c7)c7c(N)ncnc76)CC5)cc4)cn2)C3)NC(=O)[C@@H]2C[C@@H](O)CN2C(=O)[C@@H](NC(=O)C2(F)CC2)C(C)(C)C)cc1 | hepatocytes | 1 µM | > 120
OCc1ccc(-c2nn(Cc3ccccc3)c3ccccc23)o1 | liver microsomes | – | 7
CCN(CC)CCNC(=O)c1c(C)[nH]c(/C=C2\C(=O)Nc3ccc(F)cc32)c1C | liver microsomes | 1 µM | 24.3
O=c1c2c([nH]c3cc(Oc4ccc(OC(F)(F)F)cc4)ccc13)CCCC2 | liver microsomes | 1 µM, pH 7.4 | 26.8
Nc1nnc(-c2ccccc2O)cc1N1CCN(Cc2ccc(N3CCN(CCOc4cccc5c4C(=O)N(C4CCC(=O)NC4=O)C5=O)CC3)c(F)c2)CC1 (stereo not shown) | liver microsomes | 1 mM | 35
CCCN(CCC)CCNc1ccc2c(=O)c3c([nH]c2c1)CCCC3 | liver microsomes | 1 µM, pH 7.4 | > 60
O=c1c2cc(Cl)ccc2[nH]c(=S)n1Cc1ccc(-c2nnn[nH]2)nc1 | liver microsomes | 1 µM, pH 7.4 | > 186
c1ccc(Oc2ccc(Nc3c4c(nc5ccccc35)CCC4)cc2)cc1 | liver microsomes | 0.5 µM | 57
O=c1c2c([nH]c3ccc(Oc4ccc(OC(F)(F)F)cc4)cc13)CCCC2 | liver microsomes | 1 µM, pH 7.4 | 25.1
CN(C)CC(=O)OCc1cc2[nH]c(=S)n(Cc3cccnc3)c(=O)c2cc1Cl | liver microsomes | 1 µM, pH 7.4 | < 5
CCCN(CCC)CCCOc1ccc2c(=O)c3c([nH]c2c1)CCCC3 | liver microsomes | 1 µM, pH 7.4 | 37.3
Cc1[nH]c(C)c(S(=O)(=O)Nc2ccc(C(F)(F)F)c(Cl)c2)c1C(=O)N1CCC(F)(F)C1 | liver microsomes | – | 10.2
CC(C)NCC(O)COc1cccc2ccccc12 (racemic) | liver microsomes | 2 µM, pH 7.4 | 68.2
COCC(=O)OCc1cc2[nH]c(=S)n(Cc3cccnc3)c(=O)c2cc1Cl | liver microsomes | 1 µM, pH 7.4 | < 5
C=CCn1c(=O)c2cnc(Nc3ccc(N4CCN(C)CC4)cc3)nc2n1-c1ccc2c(n1)[C@@](O)(CC)CC2 | hepatocytes | – | 93
Cc1cc2c(C(=O)O)cccc2n1-c1nc2c(c(NCc3ccccc3)n1)CCCN2 | liver microsomes | 1 µM, pH 7.4 | > 120
CN1CCC(Oc2ccc3c(=O)c4c(F)cc(Cl)cc4[nH]c3c2)CC1 | liver microsomes | 1 µM, pH 7.4 | 55.7
O=C1c2ccccc2C(=O)N1CCCN1CCN(C(c2ccc(F)cc2)c2ccc(F)cc2)CC1 | liver microsomes | 100 ng/mL | 10.2
